Assay results from ChEMBL document CHEMBL4266056, “Discovery and Pharmacology of a Novel Somatostatin Subtype 5 (SSTR5) Antagonist: Synergy with DPP-4 Inhibition” (ACS Med Chem Lett, 2018).

Assays:
[1] = biological target: T1, Somatostatin receptor type 5 (Homo sapiens, UniProt P35346); experiment: Displacement of (3-125I-Tyr11)-SRIF-28 from human SSTR5 expressed in CHO-K1 cell membranes by filtration binding assay
[2] = biological target: T2, Somatostatin receptor type 5 (Mus musculus, UniProt O08858); experiment: Displacement of (3-125I-Tyr11)-SRIF-28 from mouse SSTR5 expressed in CHO-K1 cell membranes by filtration binding assay
T2 sequence (O08858 whole entry): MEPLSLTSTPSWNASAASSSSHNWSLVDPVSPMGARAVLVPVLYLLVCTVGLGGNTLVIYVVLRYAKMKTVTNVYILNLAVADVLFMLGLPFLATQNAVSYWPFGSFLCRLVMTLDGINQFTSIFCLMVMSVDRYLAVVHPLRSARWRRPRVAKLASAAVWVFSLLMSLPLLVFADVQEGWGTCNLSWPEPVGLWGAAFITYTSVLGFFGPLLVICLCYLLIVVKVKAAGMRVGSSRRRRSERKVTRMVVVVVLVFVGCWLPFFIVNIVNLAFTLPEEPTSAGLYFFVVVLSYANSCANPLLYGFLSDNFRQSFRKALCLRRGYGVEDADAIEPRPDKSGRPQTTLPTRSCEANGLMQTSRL

[3] = biological target: T1, Somatostatin receptor type 5; experiment: Antagonist activity at human SSTR5 expressed in CHO-K1 cell membranes assessed as reduction in SST-28-induced inhibition of forskolin-stimulated cAMP accumulation by LANCE assay; format: functional, cell-based
Mus musculus [4] = experiment: Antidiabetic activity in HFD fed C57BL/6N mouse assessed as decrease in blood glucose AUC at 10 mg/kg administered as single oral dose pretreated for 60 mins followed by glucose challenge measured after 120 mins by OGTT; format: functional; set-up: scale not given: the % may be the effect or the level left
In short: (§1)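 Male C57BL/6 mice were fed HFD (D12492) for 21 days, n=3. Compound was given orally 1 h before an oral glucose load, and blood glucose was followed over 0-120 min. Read-out is the decrease in glucose AUC versus vehicle.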

[5] = biological target: T2, Somatostatin receptor type 5; experiment: Antagonist activity at mouse SSTR5 expressed in CHO-K1 cell membranes assessed as reduction in SST-28-induced inhibition of forskolin-stimulated cAMP accumulation by LANCE assay; format: functional, cell-based
[6] = biological target: Voltage-gated inwardly rectifying potassium channel KCNH2 (Homo sapiens, UniProt Q12809); experiment: Inhibition of MK-499 binding to human ERG
Sequence of Voltage-gated inwardly rectifying potassium channel KCNH2 (Q12809 whole entry): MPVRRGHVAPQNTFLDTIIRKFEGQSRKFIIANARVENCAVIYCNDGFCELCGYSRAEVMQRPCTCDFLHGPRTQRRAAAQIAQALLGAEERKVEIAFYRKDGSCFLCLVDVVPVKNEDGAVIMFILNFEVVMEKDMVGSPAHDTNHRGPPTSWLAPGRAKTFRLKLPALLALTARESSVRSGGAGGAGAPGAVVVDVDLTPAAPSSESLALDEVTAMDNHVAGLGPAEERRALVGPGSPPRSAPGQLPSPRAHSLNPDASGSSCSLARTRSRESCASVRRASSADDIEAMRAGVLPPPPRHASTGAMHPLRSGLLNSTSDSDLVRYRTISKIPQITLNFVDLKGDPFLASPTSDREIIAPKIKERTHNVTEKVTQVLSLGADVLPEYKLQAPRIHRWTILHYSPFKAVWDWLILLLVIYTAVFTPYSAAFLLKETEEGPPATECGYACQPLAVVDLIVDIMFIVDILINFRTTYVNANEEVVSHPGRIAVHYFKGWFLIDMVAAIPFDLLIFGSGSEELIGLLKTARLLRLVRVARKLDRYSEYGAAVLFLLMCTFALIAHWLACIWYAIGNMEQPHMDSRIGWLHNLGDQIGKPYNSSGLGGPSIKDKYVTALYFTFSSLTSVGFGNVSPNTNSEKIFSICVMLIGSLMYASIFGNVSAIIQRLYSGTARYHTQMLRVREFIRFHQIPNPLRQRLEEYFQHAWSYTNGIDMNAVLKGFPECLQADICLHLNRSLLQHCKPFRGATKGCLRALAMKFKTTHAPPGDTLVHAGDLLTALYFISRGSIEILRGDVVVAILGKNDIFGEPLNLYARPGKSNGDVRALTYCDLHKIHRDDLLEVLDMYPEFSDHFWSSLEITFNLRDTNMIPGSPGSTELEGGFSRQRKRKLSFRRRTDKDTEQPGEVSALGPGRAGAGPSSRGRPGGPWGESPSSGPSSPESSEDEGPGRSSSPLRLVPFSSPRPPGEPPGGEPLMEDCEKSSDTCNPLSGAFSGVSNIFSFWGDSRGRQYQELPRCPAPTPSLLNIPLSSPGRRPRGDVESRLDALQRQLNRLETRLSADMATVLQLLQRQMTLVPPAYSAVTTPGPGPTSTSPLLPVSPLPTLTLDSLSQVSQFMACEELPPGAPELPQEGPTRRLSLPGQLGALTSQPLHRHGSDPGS

[7] = biological target: Somatostatin receptor type 1 (Homo sapiens, UniProt P30872); experiment: Antagonist activity at human SSTR1 expressed in CHO-K1 cell membranes; format: functional, cell-based
Sequence of Somatostatin receptor type 1 (P30872 whole entry): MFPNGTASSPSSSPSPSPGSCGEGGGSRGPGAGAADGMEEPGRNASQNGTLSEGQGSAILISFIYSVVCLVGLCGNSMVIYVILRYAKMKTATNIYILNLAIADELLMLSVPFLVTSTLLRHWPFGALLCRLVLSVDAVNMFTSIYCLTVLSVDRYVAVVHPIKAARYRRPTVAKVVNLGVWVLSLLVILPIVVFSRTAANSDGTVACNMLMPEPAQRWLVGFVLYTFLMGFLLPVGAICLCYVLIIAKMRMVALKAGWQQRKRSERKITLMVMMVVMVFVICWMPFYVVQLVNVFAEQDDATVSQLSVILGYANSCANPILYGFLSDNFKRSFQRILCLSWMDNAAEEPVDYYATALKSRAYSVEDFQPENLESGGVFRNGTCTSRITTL
In short: (§2)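 Counter-screen by filtration membrane binding: competitive displacement of radiolabeled SST-28 from cell membranes expressing human SSTR1, SSTR2, SSTR3 or SSTR4. The IC50 is the mean of at least duplicate experiments within a maximal threefold range.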

Mus musculus [8] = experiment: Antidiabetic activity in HFD fed C57BL/6N mouse assessed as decrease in blood glucose AUC at 30 mg/kg administered as single oral dose pretreated for 60 mins followed by glucose challenge measured after 120 mins by OGTT; format: functional; set-up: scale not given: the % may be the effect or the level left; in short: as §1
Mus musculus [9] = experiment: Drug uptake in mouse whole blood at 30 mg/kg, po measured at […]
[10] = biological target: Somatostatin receptor type 3 (Homo sapiens, UniProt P32745); experiment: Antagonist activity at human SSTR3 expressed in CHO-K1 cell membranes; format: functional, cell-based; in short: as §2
Sequence of Somatostatin receptor type 3 (P32745 whole entry): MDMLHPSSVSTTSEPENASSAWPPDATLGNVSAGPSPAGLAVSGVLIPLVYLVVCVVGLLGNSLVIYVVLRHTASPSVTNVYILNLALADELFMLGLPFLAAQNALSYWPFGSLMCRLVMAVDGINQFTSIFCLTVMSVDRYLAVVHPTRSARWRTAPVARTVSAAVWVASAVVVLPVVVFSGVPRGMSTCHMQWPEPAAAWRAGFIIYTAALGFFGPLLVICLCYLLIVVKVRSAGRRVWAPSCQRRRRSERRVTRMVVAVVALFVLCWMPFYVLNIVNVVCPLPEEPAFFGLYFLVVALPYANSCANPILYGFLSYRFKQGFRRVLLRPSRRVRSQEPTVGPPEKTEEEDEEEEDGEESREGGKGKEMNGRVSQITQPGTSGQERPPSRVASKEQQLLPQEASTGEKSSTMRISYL

[11] = Oral bioavailability in mouse; format: ADME, organism-based; details: in vivo
[12] = Half life in mouse; format: ADME, organism-based; details: in vivo

T1 sequence (P35346 whole entry): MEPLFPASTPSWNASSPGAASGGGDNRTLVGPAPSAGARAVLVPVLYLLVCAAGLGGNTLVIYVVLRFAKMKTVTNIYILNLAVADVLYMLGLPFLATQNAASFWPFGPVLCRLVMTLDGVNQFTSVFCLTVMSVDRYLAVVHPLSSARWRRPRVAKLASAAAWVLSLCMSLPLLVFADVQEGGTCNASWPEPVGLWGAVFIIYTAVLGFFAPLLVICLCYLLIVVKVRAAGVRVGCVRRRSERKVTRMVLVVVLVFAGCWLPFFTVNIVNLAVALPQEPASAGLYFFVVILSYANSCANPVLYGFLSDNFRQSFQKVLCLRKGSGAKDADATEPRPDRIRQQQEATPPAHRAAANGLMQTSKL

SMILES | IC50 [1] | IC50 [2] | IC50 [3] | IC50 [5] | IC50 [7] | concentration at […] (Mus musculus [9]) | IC50 [10] | bioavailability [11] | half-life [12] | Activity (Mus musculus [4]) | IC50 [6] | Activity (Mus musculus [8])
CCOc1cc(CN2CCC3(CC2)CC(Cc2ccc(F)cc2)C(=O)O3)cc(OCC)c1-c1ccc(F)cc1 (racemic) | 1.6 nM | 2.5 nM | 67 nM | – | – | – | – | – | – | – | – | –
CCOc1cc(CN2CCC3(CC2)CCN(S(=O)(=O)c2cccnc2)CC3)cc(OCC)c1-c1ccc(F)cc1 | 13 nM | – | 26 nM | – | – | – | – | – | – | – | 210 nM | –
CCOc1cc(CN2CCC3(CC2)NC(=O)NC3=O)cc(OCC)c1-c1ccc(F)cc1 | 83 nM | 32 nM | 110 nM | 7.4 nM | – | 460 nM | – | – | – | – | 25000 nM | 54%
CCOc1cc(CN2CCC(c3ncc(-c4ccc(F)cc4)[nH]3)CC2)cc(OCC)c1-c1ccc(F)cc1 | 7.6 nM | 2.7 nM | 247 nM | 98 nM | – | – | 119 nM | – | – | – | 260 nM | –
CCOc1cc(CN2CC[C@H]3C(Nc4nc5ccc(C(=O)O)cc5o4)CC[C@H]32)cc(OCC)c1-c1ccc(F)cc1 (relative stereo) | 2.5 nM | 16 nM | 4.5 nM | 6.1 nM | 6000 nM | 760 nM | – | 48% | 1.7 h | – | 15000 nM | 56%
CCOc1cc(CN2CCC(C3CCN(S(=O)(=O)c4ccccc4)CC3)CC2)cc(OCC)c1-c1ccc(F)cc1 | 0.7 nM | 0.8 nM | 8.6 nM | 28 nM | – | 92 nM | – | 13% | – | – | 220 nM | 60%

Continued, in another order:

IC50 [1] | IC50 [2] | IC50 [3] | IC50 [5] | IC50 [7] | concentration at […] (Mus musculus [9]) | IC50 [10] | bioavailability [11] | half-life [12] | SMILES | Activity (Mus musculus [4]) | IC50 [6] | Activity (Mus musculus [8])
21 nM | 13 nM | 73 nM | – | – | – | – | – | – | CCOc1cc(CN2CCC(Oc3nccc(Cl)n3)CC2)cc(OCC)c1-c1ccc(F)cc1 | – | – | –
1.3 nM | 1 nM | 3.1 nM | 2.7 nM | < 300 nM | – | – | – | – | CCOc1cc(CN2CCC(NC(=O)c3cncc(C)c3)CC2)cc(OCC)c1-c1ccc(F)cc1 | 87% | 1690 nM | –
2.9 nM | 0.6 nM | 67.8 nM | 7.1 nM | – | – | – | – | – | CCOc1cc(CN2CCC(COc3cccc4cccnc34)CC2)cc(OCC)c1-c1ccc(F)cc1 | – | 210 nM | –
